A selection: hits, their analogues and other compounds. The true share with any hit is near 2.5%.
MsrA inh = bovine MsrA inhibition; purified bovine MsrA, absorbance read-out; inhibition, % at 15.5 µM; 0.75% of 360,000 active; AID 651718;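 note: 0% = vehicle wells with enzyme and 100% = reference inhibitor wells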
NR2E3 ag-1 = agonists of human nuclear receptor NR2E3 | GST-NR2E3/biotin-RetCOR TR-FRET, 1536-well | inhibition of corepressor binding, % at 4.78 µM | 0.12% of 320,000 active | Q9Y5X4;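 active = percent inhibition above the cutoff of mean plus 3 SD of all tested compounds, set per screening campaign, cut at about 20% in these data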;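 note: 0% = DMSO wells and 100% = biotin wells as full block of FRET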
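System: GST-NR2E3 and biotin-RetCOR proteins; probe or stimulus: 7 nM biotin-RetCOR; doses: compound at 4.8 µM, single dose; schedule: Compound–protein incubation for 5 h at 4 °C; detection: time-resolved FRET; read-out: percent inhibition; controls: biotin wells as high control, 0.6% DMSO wells as low control; format: 1536-well plates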
NadD inh = inhibitors of Staphylococcus aureus NadD | purified NadD enzyme, colorimetric absorbance read-out | inhibition, % at 20 µM | 0.78% of 360,000 active | AID 602399; in the data active = inhibition above about 26%
MsrA act = activators of bovine methionine sulfoxide reductase A; purified bovine MsrA, absorbance read-out; activation, % at 10.6 µM; 0.3% of 360,000 active; in the data active = activation above about 7.5%;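 note: 0% = vehicle and 100% = reference activator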
NR2E3 ag-2 = human photoreceptor-specific nuclear receptor agonism; AID 602229; inhibition of corepressor binding, % at 3.98 µM; 0.35% of 360,000 active; CHO-S Gal4-NCOR/VP16-NR2E3 two-hybrid, luciferase; Q9Y5X4;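 active = inhibition above the mean of all tested compounds plus 3 SD, cut at about 70% in these data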;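 note: 0% = DMSO with NR2E3 transfected cells and 100% = cells lacking NR2E3 construct; higher means lower luciferase signal from less NR2E3 corepressor binding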
GalR3 antagonist = antagonists of human GalR3 | HEK293 GalR3-CNG cAMP membrane potential fluorescence; galR3 body fused to GalR1 C-terminus | inhibition, % at 3 µM | 0.44% of 360,000 active | AID 651719;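 active = inhibition above the screen-wide average plus 3 SD, cut at about 13% in these data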;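 note: forskolin and galanin both at EC90 stimulate the cells; cAMP rise reported by CNG channel membrane potential dye signal; 0% = forskolin plus galanin with DMSO and 100% = forskolin alone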
Target sequence (O60755 1-299 limits assumed): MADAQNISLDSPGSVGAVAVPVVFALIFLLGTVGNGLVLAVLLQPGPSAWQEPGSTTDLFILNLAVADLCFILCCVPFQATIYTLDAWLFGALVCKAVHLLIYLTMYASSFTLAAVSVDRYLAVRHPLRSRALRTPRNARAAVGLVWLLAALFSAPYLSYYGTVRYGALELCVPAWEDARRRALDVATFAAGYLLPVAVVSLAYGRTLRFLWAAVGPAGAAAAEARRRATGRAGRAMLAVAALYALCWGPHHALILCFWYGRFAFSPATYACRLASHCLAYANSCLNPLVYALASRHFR
MsrA conf = confirmation of bovine MsrA inhibitors. shares compounds with MsrA inh. purified bovine MsrA, absorbance read-out. inhibition, % at 15.5 µM. 41% of 2,300 active. AID 651822;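 note: coupled to thioredoxin reductase with NADPH and selenocystamine and DMSO as substrate; 0% = vehicle only and 100% = full effect of reference inhibitor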
Numbers without * were called inactive. Cut-off read from the data, not from the text of the source, unless noted: active = inhibition above about 4.5%; inactive = the rest.

For O=[N+]([O-])c1cccc(S(=O)(=O)Nc2ccc(-c3ccc(N4CCCC4)nn3)cc2)c1 the results were MsrA inh 0, NR2E3 ag-1 1, NadD inh 14, MsrA act 3, NR2E3 ag-2 2 and GalR3 antagonist 1.
Screening CCc1cc2c(=O)c(-c3nc4ccccc4n3C)c(C)oc2c(CN2CCN(CCO)CC2)c1O returned MsrA inh 5.2*, NR2E3 ag-1 -5, NadD inh 1, MsrA act -8, NR2E3 ag-2 -2, GalR3 antagonist -5 and MsrA conf 3.
`CN(Cc1ccc(F)cc1)Cc1nc(CCc2ccccc2)no1` gave MsrA inh 0, NR2E3 ag-1 -2, NadD inh -8, MsrA act -7, NR2E3 ag-2 5 and GalR3 antagonist -5.
`N#Cc1nc(-c2cccs2)oc1N1CCOCC1` gave MsrA inh 5.1*, NR2E3 ag-1 1, NadD inh 1, MsrA act -4, NR2E3 ag-2 -10, GalR3 antagonist 1 and MsrA conf 2.
Cc1[nH]ccc(=O)c1OCc1ccccc1 was read as MsrA inh 0, NR2E3 ag-1 6, NadD inh 6, MsrA act -3, NR2E3 ag-2 -4 and GalR3 antagonist -7.
For COc1ccc(/C=N/NC(=O)c2ccc3nc[nH]c3c2)c(OC)c1OC the results were MsrA inh 5.1*, NR2E3 ag-1 1, NadD inh -1, MsrA act -14, NR2E3 ag-2 -6, GalR3 antagonist -4 and MsrA conf 2.
`CCOc1cc(S(=O)(=O)NCc2ccco2)c(OCC)cc1-n1cnnn1` gave MsrA inh 7.7*, NR2E3 ag-1 -1, NadD inh 1, MsrA act -3, NR2E3 ag-2 -18, GalR3 antagonist 4 and MsrA conf 3.
`CC(=O)Nc1ccc2c(c1)OCCOCCOc1cc(NC(C)=O)ccc1OCCO2` gave MsrA inh 0, NR2E3 ag-1 10, NadD inh 7, MsrA act -7, NR2E3 ag-2 -16 and GalR3 antagonist -4.
Screening COc1ccc(-c2cc(C(=O)OCC(=O)N3CCOCC3)c3ccccc3n2)cc1 returned MsrA inh 4.7*, NadD inh -3, MsrA act -6, NR2E3 ag-2 5, GalR3 antagonist -4 and MsrA conf 1.
`O=C(OCC(=O)N1CCN(c2ccccc2)CC1)C1CCCN1S(=O)(=O)c1ccc(Cl)cc1` (stereo unspecified) gave MsrA inh 0, NadD inh -2, MsrA act -2, NR2E3 ag-2 5 and GalR3 antagonist -1.
Cc1[nH]c2ccc(C(=O)NCCCN3CCCC3)cc2c1C was read as MsrA inh 0, NR2E3 ag-1 0, NadD inh 4, MsrA act -4, NR2E3 ag-2 -10 and GalR3 antagonist 1.
COC(=O)Cc1nnn2c1[C@H](C)[C@H](C(C)(C)C)OCC2 was read as MsrA inh 0 and GalR3 antagonist -2.
Screening O=C(CSc1n[nH]c(-c2ccccc2)n1)c1ccc(O)c(O)c1 returned MsrA inh 1, NR2E3 ag-1 1, NadD inh -4, MsrA act -15, NR2E3 ag-2 -18 and GalR3 antagonist -8.
Cc1ccc(C)c(Nc2nc3ccccc3n3cnnc23)c1 was read as MsrA inh 11*, NR2E3 ag-1 -4, NadD inh -4, MsrA act -3, NR2E3 ag-2 -3, GalR3 antagonist -10 and MsrA conf 6.7*.
COc1ccc(Oc2cc(NN3CCCCC3)c([N+](=O)[O-])cc2[N+](=O)[O-])cc1OC was read as MsrA inh 4.9*, NR2E3 ag-1 1, NadD inh -8, MsrA act -2, NR2E3 ag-2 -16, GalR3 antagonist -9 and MsrA conf 3.
`COc1cccc(C(=O)NNC(=O)c2sccc2-n2cccc2)c1` gave MsrA inh 0, NR2E3 ag-1 5, NadD inh -2, MsrA act 7, NR2E3 ag-2 -4 and GalR3 antagonist 0.
Cc1ccc(NC(=O)c2cc(C)n(-c3cccc(C)c3)c2C)cc1 was read as MsrA inh 0, NR2E3 ag-1 -1, NadD inh -1, MsrA act -3, NR2E3 ag-2 18 and GalR3 antagonist 2.
Screening COc1ccc(-c2cc(=O)oc3c(C)c(OC(C)C(C)=O)ccc23)cc1 (stereo unspecified) returned MsrA inh 22*, NR2E3 ag-1 -2, NadD inh -13, MsrA act -2, NR2E3 ag-2 -19, GalR3 antagonist -6 and MsrA conf 16*.
Cc1[nH]n(-c2ccc(Cl)cc2)c(=O)c1C(=O)c1ccccc1 was read as MsrA inh 7.3*, NR2E3 ag-1 -2, NadD inh -4, MsrA act -3, NR2E3 ag-2 -44, GalR3 antagonist 6 and MsrA conf 0.
`Cc1ccc(NC(=O)CN2C(=O)N/C(=C/c3ccccc3OCc3cccc(C(=O)O)c3)C2=O)cc1` gave MsrA inh 4.7*, NR2E3 ag-1 2, NadD inh 15, MsrA act -4, NR2E3 ag-2 -42, GalR3 antagonist 7 and MsrA conf 3.
For O=C(N/N=C/C(Cl)=C/c1ccc([N+](=O)[O-])cc1)C(=O)Nc1cccc(C(=O)O)c1 the results were MsrA inh 9.2*, NR2E3 ag-1 3, NadD inh 4, MsrA act -5, NR2E3 ag-2 -15, GalR3 antagonist 1 and MsrA conf 5.3*.
CCn1c(SCC(=O)N/N=C/C=C/c2ccco2)nnc1-c1ccccc1 was read as MsrA inh 3, NR2E3 ag-1 -2, NadD inh 6, MsrA act -11, NR2E3 ag-2 8 and GalR3 antagonist -7.
N#CC(C#N)=Cc1c[nH]c(=O)c(C#N)c1Nc1ccccc1 was read as MsrA inh 5.4*, NR2E3 ag-1 1, NadD inh -2, MsrA act -2, NR2E3 ag-2 3, GalR3 antagonist -4 and MsrA conf 2.
Screening CN(C)c1ccc(/C=N/N2C(=S)SC(C)(C)C2N(O)C(=O)Nc2ccc([N+](=O)[O-])cc2)cc1 (stereo unspecified) returned MsrA inh 6.1*, NR2E3 ag-1 -1, NadD inh 20, MsrA act -10, NR2E3 ag-2 -30, GalR3 antagonist 0 and MsrA conf 2.
`COc1ccc(/C=C/C(=O)NC(=S)Nc2ccc(S(=O)(=O)Nc3cc(C)on3)cc2)cc1` gave MsrA inh 5.0*, NR2E3 ag-1 1, NadD inh 13, MsrA act -6, NR2E3 ag-2 14, GalR3 antagonist -5 and MsrA conf 5.7*.
COC(=O)c1c(C(=O)OC)c2ccccn2c1C(=O)c1ccccc1 was read as MsrA inh 1, NR2E3 ag-1 2, NadD inh 3, MsrA act -2, NR2E3 ag-2 -35 and GalR3 antagonist -11.
O=C(CCNc1n[nH]c(=O)[nH]c1=O)N/N=C/c1ccccc1Br was read as MsrA inh -1, NR2E3 ag-1 4, NadD inh 5, MsrA act -4, NR2E3 ag-2 -25 and GalR3 antagonist 1.

Screens (PubChem)
